# Experimental data from article PMC11299136 (ACS Applied Materials & Interfaces, 2024).
# B1: bovine trypsin (protein, UniProt P00760 24-246, looked up)
# Serine protease 1: IVGGYTCGANTVPYQVSLNSGYHFCGGSLINSQWVVSAAHCYKSGIQVRLGEDNINVVEGNEQFISASKSIVHPSYNSNTLNNDIMLIKLKSAASLNSRVASISLPTSCASAGTQCLISGWGNTKSSGTSYPDVLKCLKAPILSDSSCKSAYPGQITSNMFCAGYLEGGKDSCQGDSGGPVVCSGKLQGIVSWGSGCAQKNKPGVYTKVCNYVSWIKQTIASN
# Key:
# [1] = Temperature-dependent circular dichroism; assay type: physicochemical
# Outline: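 Proteins were either diluted in PBS or dispersed in PFOc with 1 mM dispersant. The aqueous samples were heated between 40 and 90 °C, with a CD spectrum taken at each temperature. The PFOc dispersions were heat-treated at 40, 55, 70 and 85 °C for 15 min each, then mixed with PBS to elute the protein before CD. Each condition was run in triplicate, and representative spectra were reported.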
# HepG2 cells = test: Cellular toxicity, MTT assay; assay type: cell-based, human; conditions: 2–128 μL fluorous solvent added to culture medium, 48 h
# Outline: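 HepG2 cells seeded at 2000 cells/well and allowed to adhere overnight. Dispersant at 10 nM–1 mM in culture medium, or 2–128 μL fluorous solvent added to the medium, for 48 h. Serum-free medium served as the negative control and 20% DMSO in serum-free medium as the positive control. Then 0.5 mg/mL MTT in serum-free medium for 2 h, formazan dissolved in DMSO, A540 read. Viability was normalized between the two controls.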
# bacteria = test: Control bacterial viability; assay type: cell-based; conditions: component alone: PFOc mixed with bacterial media, or PD-7 added to PBS
# [2] = dispersed in PFOc using PD-7, heated up to 85 °C
Molecule,"change in secondary structure on heating (CD) [1, 2]",toxicity toward human liver cells (HepG2 cells),MIC / bacterial viability (bacteria),"change in secondary structure on heating (CD) ([1]; saline (PBS) control formulation, 40–85 °C)"
rabbit serum immunoglobulin [IgG],minimal changes in secondary structure,–,–,–
β-galactosidase,minimal changes in secondary structure,–,–,–
bovine serum albumin [BSA],minimal changes in secondary structure,–,–,–
"FC(F)(F)C(F)(F)C(F)(F)C(F)(F)C(F)(F)C(F)(F)C(F)(F)C(F)(F)F [PFOc, perfluorooctane]",–,biocompatible,no MIC could be calculated,–
B1,minimal changes in secondary structure,–,–,minimal change in structure
